From ChEMBL document CHEMBL1629441, “Synthesis, in vitro and in vivo biological evaluation, and comprehensive understanding of structure-activity relationships of dipeptidyl boronic acid proteasome inhibitors constructed from β-amino acids” (J Med Chem, 2010)

Test system: SK-OV-3
Assay: Cytotoxicity against human SKOV3 cells after 72 hrs by MTT assay
Assay type: functional, cell-based
Conditions: SK-OV-3, 72 h; call rule not given here
Summary of the method: (§1)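 MTT growth assay: 3000 cells per well seeded, after 24 h exposed to 10 drug concentrations for 72 h, then MTT (5 mg/mL stock) 4 h at 37 °C. Formazan dissolved in DMSO, absorbance at 540 nm. Points in triplicate; IC50 is mean of at least three independent determinations. Cells grown at 37 °C, 5% CO2 with FBS.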

Row | Compound | IC50
1 | CC(C)C[C@H](NC(=O)[C@H](Cc1ccccc1)NC(=O)c1cnccn1)B(O)O [BORTEZOMIB] | 66.8 nM

Test system: A549
Assay: Cytotoxicity against human A549 cells after 72 hrs by MTT assay
Assay type: functional, cell-based
Conditions: A549, 72 h
Summary of the method: as §1

Row | Compound | IC50
2 | CC(C)C[C@H](NC(=O)[C@H](Cc1ccccc1)NC(=O)c1cnccn1)B(O)O [BORTEZOMIB] | 13.9 nM

Test system: not listed separately
Assay: Mean residence time (0-t) in Sprague-Dawley rat at 1 mg/kg, iv
Assay type: ADME, organism-based
Set-up: dose 1 mg/kg, route intravenous
Conditions: in vivo
Summary of the method: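 Male SD rats given single 1.0 mg/kg iv bolus of solution (0.5 mg/mL) in 1% ethanol, 1% Tween80, 98% buffered saline. Heparinized blood samples (n = 4) centrifuged 4000 rpm, 5 min, 4 °C; plasma concentrations used to derive PK parameters.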

Row | Compound | MRT last
3 | CC(C)C[C@H](NC(=O)[C@H](Cc1ccccc1)NC(=O)c1cnccn1)B(O)O [BORTEZOMIB] | 1.4 h

Test system: SW480
Assay: Cytotoxicity against human SW480 cells after 72 hrs by MTT assay
Assay type: functional, cell-based
Conditions: SW480, 72 h
Summary of the method: as §1

Row | Compound | IC50
4 | CC(C)C[C@H](NC(=O)[C@H](Cc1ccccc1)NC(=O)c1cnccn1)B(O)O [BORTEZOMIB] | 12.3 nM

Test system: HepG2
Assay: Cytotoxicity against human HepG2 cells after 72 hrs by MTT assay
Assay type: functional, cell-based
Conditions: HepG2, 72 h
Summary of the method: as §1

Row | Compound | IC50
5 | CC(C)C[C@H](NC(=O)[C@H](Cc1ccccc1)NC(=O)c1cnccn1)B(O)O [BORTEZOMIB] | 25.2 nM

Test system: HL-60
Assay: Cytotoxicity against human HL60 cells after 72 hrs by MTT assay
Assay type: functional, cell-based
Conditions: HL-60, 72 h
Summary of the method: as §1

Row | Compound | IC50
6 | CC(C)C[C@H](NC(=O)[C@H](Cc1ccccc1)NC(=O)c1cnccn1)B(O)O [BORTEZOMIB] | 3.5 nM

Test system: Rattus norvegicus
Assay: Toxicity in Sprague-Dawley rat assessed as incidence of mortality at 1 mg/kg, iv after 10 hrs
Assay type: organism-based
Set-up: dose 1 mg/kg, route intravenous
Conditions: in vivo
Summary of the method: (§2)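 Male SD rats dosed once at 1.0 mg/kg, iv bolus or intragastric, during the PK study. Dosing solution 0.5 mg/mL in 1% ethanol, 1% Tween80, 98% buffered saline. Animals observed for death and toxic reactions over 10 h. n = 4 per PK group.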

Row | Compound | Activity
7 | CC(C)C[C@H](NC(=O)[C@H](Cc1ccccc1)NC(=O)c1cnccn1)B(O)O [BORTEZOMIB] | Toxic

Test system: PC-3
Assay: Cytotoxicity against human PC3 cells after 72 hrs by MTT assay
Assay type: functional, cell-based
Conditions: PC-3, 72 h
Summary of the method: as §1

Row | Compound | IC50
8 | CC(C)C[C@H](NC(=O)[C@H](Cc1ccccc1)NC(=O)c1cnccn1)B(O)O [BORTEZOMIB] | 8.3 nM

Test system: not listed separately
Assay: Mean residence time (0-t) in Sprague-Dawley rat at 1 mg/kg, ig
Assay type: ADME, organism-based
Set-up: dose 1 mg/kg, route intragastric
Conditions: in vivo, po
Summary of the method: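 Male SD rats dosed intragastrically at 1.0 mg/kg from 0.5 mg/mL solution in 1% ethanol, 1% Tween80, 98% buffered saline. Heparinized blood (n = 4) centrifuged 4000 rpm, 5 min, 4 °C; plasma lower limit of detection 5 ng/mL.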

Row | Compound | MRT last
9 | CC(C)C[C@H](NC(=O)[C@H](Cc1ccccc1)NC(=O)c1cnccn1)B(O)O [BORTEZOMIB] | 7.69 h

Test system: not listed separately
Assay: Inhibition of human 20S proteasome chymotrypsin-like activity by fluorimetric assay
Conditions: not given
Summary of the method: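 Human 20S proteasome preincubated with test compound, then Suc-Leu-Leu-Val-Tyr-AMC hydrolysis monitored 1 h at 37 °C by fluorescence (excitation 360 nm, 465 nm). Buffer pH 7.5: 20 mM Tris, 1 mM DTT, 10% glycerol, 0.02% (w/v) SDS; DMSO 3% (v/v) final. IC50 from five concentrations, each in duplicate; bortezomib standard.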

Row | Compound | IC50
10 | CC(C)C[C@H](NC(=O)CC(NC(=O)C(=O)OC(C)(C)C)c1cccc(Cl)c1)B(O)O (some centres not stated) | Not Active
11 | CC(C)C[C@H](NC(=O)CC(NC(=O)C(=O)OC(C)(C)C)c1cccc(F)c1)B(O)O (some centres not stated) | Not Active
12 | COc1cccc(C(CC(=O)N[C@@H](CC(C)C)B(O)O)NC(=O)C(=O)OC(C)(C)C)c1 (some centres not stated) | Not Active
13 | Cc1ccccc1C[C@H](NC(=O)CC(NC(=O)c1ccccc1)c1cccc(F)c1)B(O)O (some centres not stated) | Not Active
14 | O=C(CC(NC(=O)c1ccccc1)c1cccc(F)c1)N[C@@H](CC1CCCCC1)B(O)O (some centres not stated) | Not Active
15 | Cc1ccccc1C[C@H](NC(=O)CC(NC(=O)c1ccccc1)c1cccc(Cl)c1)B(O)O (some centres not stated) | Not Active
16 | Cc1cccc(C[C@H](NC(=O)CC(NC(=O)c2ccccc2)c2cccc(Cl)c2)B(O)O)c1 (some centres not stated) | Not Active
17 | O=C(CC(NC(=O)c1ccccc1)c1cccc(Cl)c1)N[C@@H](Cc1cccc(F)c1)B(O)O (some centres not stated) | Not Active
18 | O=C(CC(NC(=O)c1ccccc1)c1cccc(Cl)c1)N[C@@H](CC1CCCCC1)B(O)O (some centres not stated) | Not Active
19 | O=C(CC(NC(=O)c1cccnc1)c1cccc(Cl)c1)N[C@@H](CC1CCCCC1)B(O)O (some centres not stated) | Not Active
20 | COc1cccc(C(CC(=O)N[C@@H](Cc2ccccc2C)B(O)O)NC(=O)c2cccnc2)c1 (some centres not stated) | Not Active
21 | CC(=O)NC(CC(=O)N[C@@H](CC(C)C)B(O)O)c1cccc(Cl)c1 (some centres not stated) | Not Active
22 | COc1cccc(C(CC(=O)N[C@@H](CC(C)C)B(O)O)NC(C)=O)c1 (some centres not stated) | Not Active
23 | CC(=O)NC(CC(=O)N[C@@H](CC(C)C)B(O)O)c1cccc(F)c1 (some centres not stated) | Not Active

Next, values leading:

Row | IC50 | Compound
24 | Not Active | CC(C)C[C@H](NC(=O)CC(NC(=O)c1ccccc1)c1ccccc1[N+](=O)[O-])B(O)O (some centres not stated)
25 | Not Active | CC(C)C[C@H](NC(=O)CC(NC(=O)c1cccnc1)c1cccc(F)c1)B(O)O (some centres not stated)
26 | Not Active | CC(C)C[C@H](NC(=O)CC(NC(=O)c1cccnc1)c1ccccc1Cl)B(O)O (some centres not stated)
27 | Not Active | CC(C)C[C@H](NC(=O)CC(NC(=O)c1cccnc1)c1ccccc1[N+](=O)[O-])B(O)O (some centres not stated)

Same assay, conditions: read-out: IC50

Row | Compound | IC50
28 | CC(C)C[C@H](NC(=O)CC(NC(=O)c1cnccn1)c1cccc(F)c1)B(O)O (some centres not stated) | 269 nM
29 | CC(C)C[C@H](NC(=O)CC(NC(=O)C1CCCCC1)c1cccc(F)c1)B(O)O (some centres not stated) | 33.1 nM
30 | CC(C)C[C@H](NC(=O)CC(NC(=O)c1ccccc1)c1ccc(F)cc1)B(O)O (some centres not stated) | 34.6 nM
31 | COc1cccc(C(CC(=O)N[C@@H](CC(C)C)B(O)O)NC(=O)c2ccccc2)c1 (some centres not stated) | 46.7 nM
32 | CC(C)C[C@H](NC(=O)[C@H](Cc1ccccc1)NC(=O)c1cnccn1)B(O)O [BORTEZOMIB] | 1.54 nM

Further lines, results first:

Row | IC50 | Compound
33 | 38.9 nM | CC(C)C[C@H](NC(=O)CC(NC(=O)c1ccccc1)c1ccccc1F)B(O)O (some centres not stated)
34 | 19 nM | CC(C)C[C@H](NC(=O)CC(NC(=O)c1ccccc1)c1cccc(F)c1)B(O)O (some centres not stated)
35 | 89.1 nM | CC(C)C[C@H](NC(=O)CC(NC(=O)c1ccccc1)c1ccccc1Cl)B(O)O (some centres not stated)
36 | 16.5 nM | CC(C)C[C@H](NC(=O)CC(NC(=O)c1ccccc1)c1cccc(Cl)c1)B(O)O (some centres not stated)
37 | 224 nM | COc1ccccc1C(CC(=O)N[C@@H](CC(C)C)B(O)O)NC(=O)c1ccccc1 (some centres not stated)
38 | 42.6 nM | CC(C)C[C@H](NC(=O)CC(NC(=O)c1ccccc1)c1cccc([N+](=O)[O-])c1)B(O)O (some centres not stated)
39 | 35.4 nM | CC(C)C[C@H](NC(=O)CC(NC(=O)c1ccccc1)c1ccc([N+](=O)[O-])cc1)B(O)O (some centres not stated)
40 | 1250 nM | Cc1ccccc1C(CC(=O)N[C@@H](CC(C)C)B(O)O)NC(=O)c1ccccc1 (some centres not stated)
41 | 50.1 nM | Cc1cccc(C(CC(=O)N[C@@H](CC(C)C)B(O)O)NC(=O)c2ccccc2)c1 (some centres not stated)
42 | 1100 nM | CC(C)C[C@H](NC(=O)CC(NC(=O)c1cccnc1)c1ccccc1F)B(O)O (some centres not stated)
43 | 590 nM | CC(C)C[C@H](NC(=O)CC(NC(=O)c1cccnc1)c1ccc(F)cc1)B(O)O (some centres not stated)
44 | 22.9 nM | CC(C)C[C@H](NC(=O)CC(NC(=O)c1cccnc1)c1cccc(Cl)c1)B(O)O (some centres not stated)

Test system: Rattus norvegicus
Assay: Toxicity in Sprague-Dawley rat assessed as incidence of mortality at 1 mg/kg, ig after 10 hrs
Assay type: organism-based
Set-up: dose 1 mg/kg, route intragastric
Conditions: in vivo, po
Summary of the method: as §2

Row | Compound | Activity
45 | CC(C)C[C@H](NC(=O)[C@H](Cc1ccccc1)NC(=O)c1cnccn1)B(O)O [BORTEZOMIB] | Toxic

Test system: BXPC-3
Assay: Cytotoxicity against human BxPC3 cells after 72 hrs by MTT assay
Assay type: functional, cell-based
Conditions: BXPC-3, 72 h
Summary of the method: as §1

Row | Compound | IC50
46 | CC(C)C[C@H](NC(=O)[C@H](Cc1ccccc1)NC(=O)c1cnccn1)B(O)O [BORTEZOMIB] | 19.4 nM

Test system: not listed separately
Assay: Cytotoxicity against human RPMI18226 cells after 72 hrs by MTT assay
Assay type: functional, cell-based
Conditions: RPMI18226, 72 h
Summary of the method: as §1

Row | Compound | IC50
47 | CC(C)C[C@H](NC(=O)[C@H](Cc1ccccc1)NC(=O)c1cnccn1)B(O)O [BORTEZOMIB] | 3.5 nM
